Assay outcomes from PubChem BioAssay.
Rows were chosen to be rich in hits. Some 3.7% of all compounds tested hit in one or more screens of this group.
KCC2 mod: KCC2 (human) Cl- transport modulation; Q9H2X9; KCC2 cells, thallium flux FluoZin-2 fluorescence; B-score of Tl+ flux slope (higher = more flux/activation; lower = inhibition) at 10 µM; 2.2% of 190,000 active;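 active means thallium flux slope and its plate-corrected score both differing from the plate sample mean at a set confidence after two filtering rounds, in either direction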;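 further: slope of fluorescence scaled to starting intensity during 10 to 20 s after thallium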
bCat nuc transl: modulators of beta-catenin nuclear translocation | HeLa beta-catenin nuclear translocation, immunofluorescence imaging | nuclear translocation activity, % at 5 µM | 0.3% of 190,000 active;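 active means nuclear translocation activity above 50% at 5 µM, with a well cell count of 50 or more; inconclusive means wells under 50 cells across six images, flagged as toxic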;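 further: per-cell ratio of nuclear to cytoplasmic median beta-catenin stain intensity; plate controls were DMSO negative control for no effect and GSK-3 inhibitor IX positive control for full effect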
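assay system = human HeLa cells, endogenous beta-catenin | times = compound treatment 24 h, 37°C, 5% CO2 | detection = Anti-beta-catenin immunofluorescence on PFA-fixed, Triton-permeabilized cells, DAPI nuclei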
MT stabilizer: stabilizes microtubules in HeLa cells; HeLa tubulin immunostaining HCS, 24 h; share of cells brighter than vehicle mean+2SD; % tubulin-high responders, % at 10 µM; 0.83% of 200,000 active; AID 2205;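 active means plate Z-score above 3 for both tubulin-high and condensed-nucleus cell shares, with cell loss under 80%, at 10 µM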;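 further: anti alpha tubulin signal scored within the nucleus-defined area of each cell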
Redox H2O2 prof: compounds producing H2O2 with reducing agent – biochemical, NIH compound library profiling, artefact control for MLSCN library redox annotation, primary screen; activation, % at 10 µM; 0.03% of 200,000 active; DTT-dependent redox cycling H2O2, phenol red/HRP absorbance; 100% = 100 µM peroxide control, 0% = buffer; AID 878;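 active means activation of at least 50% relative to the plate's high and low controls in the primary single-dose screen; inactive means activation below 50%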;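 further: compound incubated with DTT at 0.8 mM final as the reducing agent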
ROMK mod: modulates human ROMK potassium channel activity | Tet-inducible ROMK, thallium flux fluorescence; actives lie on both sides | AID 1918 | P48048 | B-score at 10 µM | 2% of 130,000 active;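 active means signal ratio slope over the read window, or its plate-corrected B-score, at least 3 SD from the plate mean, either direction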;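 further: B-score of the F/F0 ratio slope over 7 to 12 s after thallium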
ROMK hit retest: retested hit modulating human ROMK potassium channel; ROMK thallium flux, fluorescence ratio; hits give low values; 54% of 3,000 active; normalized thallium flux (F/F0 slope) at 10 µM; shares compounds with ROMK mod; AID 1917;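 active means Flux at 10 µM at least 3 SD below or above vehicle control mean in one or both replicates; inconclusive means no clear call, values can overlap the other calls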
Starred values were filed as active, the others as inactive; ? = inconclusive; / = no result given.

SMILES | KCC2 mod | bCat nuc transl | MT stabilizer | Redox H2O2 prof | ROMK mod | ROMK hit retest
COc1ccc(S(=O)(=O)NCC2CCCN(Cc3ccccc3C)C2)cc1 (stereo not drawn) | -2.38 | 0.0 | 2.4 | -0.3 | 0.017 | /
COC(=O)Cc1c(C)c2ccc(OCC(=O)N(C)C)cc2oc1=O | 0.0233 | / | 1.7 | 0.1 | 1.38* | 0.0706
CCc1ccc(/C=C2\Oc3cc(OS(C)(=O)=O)ccc3C2=O)cc1 | -0.497 | -2.2 | 2.3 | 1.4 | / | /
Cc1cccc(C)c1-n1c(C)cc(/C=N/NC(N)=S)c1C | -0.423 | / | 3.9 | 1.0 | 2.82* | 0.0814
CCc1cccc2c(C=C(C#N)C#N)cn(CC(=O)N3CCCCCC3)c12 | -0.447 | / | 1.7 | 2.1 | / | /
Cc1ccccc1-n1c(=S)[nH]c2nc3c(cc2c1=O)COC(C)(C)C3 | -1.04 | 1.8 | / | / | 1.84 | /
CCc1cc2c(SCC(=O)c3ccccc3)ncnc2s1 | 0.619 | / | 3.2 | 0.8 | / | /
CC(=O)c1c(C)[nH]c(C(=O)OCC(=O)Nc2sc3c(c2C#N)CCC(C)C3)c1C (stereo not drawn) | -0.125 | -1.0 | / | / | / | /
Cc1cc(N2CCN(c3nc4ccccc4s3)CC2)n2ncnc2n1 | -1.65 | 1.2 | 2.2 | 2.1 | / | 0.0642*
S=c1[nH]c2cc(-c3ccccc3)ccc2o1 | / | -1.2 | / | / | / | 0.106*
Cc1ccc(S(=O)(=O)N2CCCCC2C(=O)Nc2nncs2)cc1 (stereo not drawn) | 0.937 | -2.8 | / | / | / | /
c1ccc(Cc2nnc(N3CCCCC3)c3ccccc23)cc1 | -2.4 | -0.2 | 3.6 | -0.4 | -2.25* | 0.0669*
CCOc1ccc(/C=C/C(=O)c2c(O)c3ccccc3oc2=O)cc1 | 0.00145 | / | 3.7 | 15.2 | / | 0.0628*
COc1ccc(OCC(O)Cn2c(N)nc3c2c(=O)[nH]c(=O)n3C)cc1 (stereo not drawn) | 0.83 | 1.0 | / | / | -0.343 | /
C[N+](C)(C)C(Cc1c[nH]c2ccccc12)C(=O)[O-] (stereo not drawn) | 0.0551 | 1.5 | / | / | / | /
O=C(O)/C=C/S(=O)(=O)c1ccc2ccccc2c1 | 0.574 | -0.1 | / | / | / | /
CN(C)S(=O)(=O)c1ccc(N2CCCC2)c(C(=O)N2CCN(c3ccc([N+](=O)[O-])cc3)CC2)c1 | 0.409 | -0.5 | 2.6 | -1.2 | -2.93 | /
O=C(N/N=C/c1ccc(O)cc1)c1cc[n+](Cc2ccccc2)cc1 | 0.203 | -1.7 | 2.7 | 0.9 | / | /
CCCCN(CCCC)CC(O)COc1ccccc1C(=O)Nc1ccccc1 (stereo not drawn) | -0.266 | 1.0 | 2.3 | -1.5 | -3.49* | 0.0532*
CCCc1nnc(NC(=O)CCC(=O)N2CCN(C3c4ccccc4-c4ccccc43)CC2)s1 | 1.35 | -0.9 | 2.4 | 0.5 | / | /
CC(=O)Nc1ccc(S(=O)(=O)NCCCN2CCN(Cc3ccccc3)CC2)cc1Cl | -0.986 | -0.9 | / | / | -12.7* | 0.0731
CSS(=O)(=O)c1cccc2cccnc12 | 2.75 | -0.3 | / | / | / | 0.0903
Cc1ccc(S(=O)(=O)NCCC(=O)N2CCN(Cc3ccccc3)CC2)cc1 | -0.731 | 0.2 | 3.5 | -1.9 | / | /
O=C(/C=C/c1ccc(Cl)cc1)c1cccnc1 | -0.102 | / | 3.0 | 0.3 | -8.09* | 0.0427*
N#CC1=C(SCC(=O)NC23CC4CC(CC(C4)C2)C3)NC(=O)C(C#N)C12CCCCC2 (stereo not drawn) | / | -3.2 | 3.3 | 1.8 | -3.69* | 0.0569*
SMILES | KCC2 mod | bCat nuc transl | MT stabilizer | Redox H2O2 prof | ROMK mod | ROMK hit retest
O=C1CCCCCN1Sc1ccccc1 | -0.101 | -0.2 | 8.2 | -1.3 | / | 0.0428*
CC(Cc1cccs1)NC(=S)Nc1ccc(Cl)cc1 (stereo not drawn) | -2.06 | 0.4 | 2.8 | -0.1 | -0.321 | /
O=C(Cn1nc(-c2ccc3c(c2)OCCO3)ccc1=O)Nc1cccc(NC(=O)c2ccccn2)c1 | 0.265 | 0.9 | 4.4 | 0.1 | -0.115 | /
Cc1ccc(S(=O)(=O)Nc2ccccn2)cc1[N+](=O)[O-] | -0.608 | -3.0 | 8.2 | -2.2 | -5.85* | 0.0764
N#C/C(=C/c1cn[nH]c1-c1ccc(Br)cc1)C(=O)O | -0.0995 | -1.4 | 3.7 | -0.4 | -2.11 | /
CCC1Oc2ccc(C)cc2N(CC(=O)N(Cc2ccc(C)o2)C2CCCC2)C1=O (stereo not drawn) | -0.725 | -1.3 | 3.8 | 1.0 | -4.3* | 0.0648*
Oc1ccccc1N=Cc1c(O)ccc2ccccc12 | -0.586 | -1.5 | / | / | / | 0.0451*
CCOC(=O)c1cnc2c(cnn2C)c1NCCCn1ccnc1 | -0.554 | -4.9 | 3.9 | -0.2 | -2.94* | 0.0731
Cc1c(NC(=O)/C(C#N)=C/c2ccc(-c3ccccc3Cl)o2)c(=O)n(-c2ccccc2)n1C | -2.1 | -0.4 | 2.6 | 0.8 | / | 0.0558*
CCn1c(SC(C)C)nnc1-c1cc(-c2ccccc2)sc1N | -0.0991 | -1.3 | 3.4 | 0.0 | -2.84* | 0.0733
CCOc1ncccc1C(=O)N1CCN(c2cccc(C)c2C)CC1 | -0.632 | 185.6* | 11.4* | -0.6 | 7.26* | 0.0822
CCOC(=O)c1c(C)c(C(=O)N2CCN(c3ccc(F)cc3)CC2)c(C)n1C | -1.7 | -0.4 | 6.1 | -0.7 | 0.451 | /
Cc1cc(NC(=O)C2CC(c3ccc(F)cc3)=NO2)n(-c2ccccc2)n1 (stereo not drawn) | / | / | 6.3 | -1.6 | / | /
CCOCC(=O)Nc1c(C(=O)Nc2ccc3c(c2)OCCO3)oc2ccccc12 | -0.219 | -3.9 | 2.7 | 0.4 | -0.991 | /
CN(CC1CCOCC1)C(=O)CC1C(=O)NCCN1Cc1ccc(-c2ccccc2)cc1 (stereo not drawn) | -0.0634 | -0.4 | 6.3 | -0.7 | -4.13* | 0.0741
CCN(CC)C(=O)c1ccc2c(c1)nnn2C | 0.024 | 2.0 | 4.1 | -0.2 | -0.209 | /
COc1cccc(C(=O)C2CCCN(Cc3cccn3-c3cccnc3)C2)c1 (stereo not drawn) | 0.00777 | 0.8 | 2.6 | -9.9 | -2.86* | 0.0718
O=c1[nH]c(C(F)(F)F)nc2c1nnn2Cc1ccccc1F | -0.463 | / | 2.5 | 0.4 | 3.41* | 0.0775
Cc1c(NC(=O)COC(=O)c2ccc(F)c(S(=O)(=O)N3CCOCC3)c2)c(=O)n(-c2ccccc2)n1C | -0.0825 | 0.8 | 6.6 | -2.3 | -0.468 | /
CC1CCC(C(C)C)C(OC(=O)Cn2c(-c3ccc(Br)cc3)[n+](C)c3ccccc32)C1 (stereo not drawn) | -0.274 | -3.6 | 3.1 | -1.9 | -6.83* | 0.0439*
CC(C)N1CCN(Cc2ccc3c(c2)Cc2ccccc2-3)CC1CCO (stereo not drawn) | 0.637 | 0.3 | 3.1 | 0.0 | -1.11 | /
Fc1ccc(-c2nnc(SCc3cccnc3)o2)cc1 | 0.646 | 1.8 | 3.0 | -0.7 | -0.264 | /
O=C(CC(C(=O)O)P(=O)(c1ccccc1)c1ccccc1)c1ccccc1 (stereo not drawn) | 0.654 | -0.8 | 4.3 | -0.6 | / | /
CCCCc1nc2ccccc2c(NC(=O)CNC(C)(C)C)c1CCC | -0.473 | 1.3 | 0.8 | 0.9 | -2.79* | 0.0547*
